Where “and” joins values, the source holds several entries; their conditions need not be identical. Equal values may be shown once.
How the values were obtained:
HP1α-DNA condensates [1] = molecular target: T1, HP1α-DNA condensates (Homo sapiens, UniProt P45973); test: Microrheology; format: physicochemical
Method in brief: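 HP1α at 20 μM with 40nM 2.5kbp, 20nM 4kbp or 9nM 10kbp DNA, with or without 10 or 42μM H3K9me3 peptide. 200nm carboxylated fluorescent beads were embedded and tracked on a spinning-disc confocal (x63/1.4NA oil) at 200ms interval, 1000 frames, 10–50ms exposure, 23°C ± 2°C. Beads near boundaries were avoided. 2D MSD was time- and ensemble-averaged, and α was taken as the log-log slope versus lag time.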

HP1α = conditions: ref [27]; cited from earlier work
HP1α-DNA condensates [2] = molecular target: T1, HP1α-DNA condensates; test: FRAP of Alexa-488 labeled HP1α in HP1α-DNA condensates; format: physicochemical; conditions: for FRAP dynamics of HP1α, in words: HP1α-DNA condensates, all three DNA lengths, no histone peptide
Method in brief: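 Alexa-488 maleimide-labeled HP1α (~1%) mixed with unlabeled protein to 20uM in 70mM KCl, 20mM HEPES, 1mM DTT, pH 7.4. DNA 40nM (2.5kbp) to 9nM (10kbp), with or without H3K9me3 peptide up to 42μM, at 23°C. A 0.5–1um area bleached on a spinning-disc confocal. Recovery was fitted to an exponential to give mobile fraction (I0) and half-time ln(2)/β.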

[3] = tested on: DNA (2.5kbp, 4kbp, 10kbp); test: Phase separation of HP1α with DNA of different length; format: physicochemical
Method in brief: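 HP1α was 0.22um-filtered, buffer-exchanged and mixed with dsDNA to 20uM HP1α (12.5–20μM tested) and nanomolar DNA. Buffer was 70mM KCl, 20mM HEPES, 1mM DTT, pH 7.5, in a 7ul reaction at 23°C on Pluronic F-127–treated slides. Imaging used wide-field DIC with a ×40 air objective at t=0 and 60 min.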

[4] = 70mM KCl, 20mM HEPES, 1mM DTT, pH 7.5
[5] = with HP1α 12.5μM-20μM, 70mM KCl, 20mM HEPES, 1mM DTT, pH 7.5

T1 sequence (P45973 whole entry): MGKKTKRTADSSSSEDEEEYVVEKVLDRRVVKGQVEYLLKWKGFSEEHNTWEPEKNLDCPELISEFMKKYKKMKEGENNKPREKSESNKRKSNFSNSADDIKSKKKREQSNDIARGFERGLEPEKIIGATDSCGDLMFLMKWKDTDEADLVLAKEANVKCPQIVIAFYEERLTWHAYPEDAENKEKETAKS

H3K9me3: human N-terminal histone H3 tail (residues 1–22) with trimethylated lysine 9, purchased from Bachem [reference compound]
decrease in α with H3K9me3 compared with lengthening the DNA to 10kbp (HP1α-DNA condensates [1]; 2.5kb DNA condensates): more pronounced | binding of HP1α chromodomain to histone H3 mark (HP1α): recognizes and binds specifically | mobile fraction of HP1α in condensates with peptide, 10μM peptide (HP1α-DNA condensates [2]; H3K9me3 peptide 10μM, Alexa488-HP1α, 2.5kbp DNA condensates, FRAP): ~ 100%

HP1α: Recombinantly expressed and purified HP1α (MW = 22kDa) from Biomatik Corporation
morphology with 4kbp DNA (9nM or 15nM) at t=0min and t=60min ([3]; 20μM HP1α, DIC 40x): spherical condensates can be seen | morphology change with 10kbp DNA (9nM or 15nM) over 1hour ([3]; 20μM HP1α, t=0min and t=60min, DIC 40x): changes in the morphology (from asymmetric to spherical) | assembly morphology with 10kbp DNA [3, 4]: assemblies with an asymmetric morphology were initially observed before transitioning to spherical droplets | droplet morphology with 2.5kbp and 4kbp DNA [3, 4]: spherical droplets appeared instantaneously | time of transition from asymmetric to spherical droplets with 10kbp DNA [3, 4]: ≤ 1 h | solubility / phase behavior of HP1α in the absence of DNA ([3]; same HP1α concentration, 70mM KCl, 20mM HEPES, 1mM DTT, pH 7.5): remains soluble | phase separation with DNA ([3]; three DNA lengths (2500, 4000, 10000 bp) at nanomolar concentrations, 70mM KCl, 20mM HEPES, 1mM DTT, pH 7.5, 23°C, DIC 40x): undergoes phase separation | DNA concentration inducing phase separation, 2500 bp DNA [3, 5]: 30 nM | DNA concentration inducing phase separation, 10000 bp DNA [3, 5]: 9 nM | average diffusive exponent α, 10kbp DNA condensates (HP1α-DNA condensates [1]; 20 μM HP1α and 9nM 10kbp DNA, no peptide, 200nm beads, 200ms interval, 23°C): 0.58±0.05 | average diffusive exponent α, 4kbp DNA condensates (HP1α-DNA condensates [1]; 20 μM HP1α and 20nM 4kbp DNA, no peptide, 200nm beads, 200ms interval, 23°C): 0.72±0.02 | diffusive exponent α, 2.5kbp DNA condensates (HP1α-DNA condensates [1]; 20 μM HP1α and 40nM 2.5kbp DNA, no peptide, 200nm beads, 200ms interval, 23°C): 0.85±0.06 and ~ 0.85±0.06 | FRAP dynamics of HP1α, in words (HP1α-DNA condensates [2]): remain dynamic | FRAP dynamics of HP1α, in words (HP1α-DNA condensates [2]; listed as HP1a): rapid recovery

unmodified H3: unmodified human N-terminal histone H3 tail (residues 1–22), purchased from Bachem
binding of HP1α chromodomain to histone H3 mark (HP1α): does not bind

H3K4me3: human N-terminal histone H3 tail (residues 1–22) with trimethylation of lysine 4, purchased from Bachem
binding of HP1α chromodomain to histone H3 mark (HP1α): does not bind
